Data published in ChEMBL document CHEMBL1799973, “Design, synthesis, and cytotoxic evaluation of acyl derivatives of 3-aminonaphtho[2,3-b]thiophene-4,9-dione, a quinone-based system” (J Med Chem, 2011).
Active and inactive are the calls of the source. No cut-off for these calls is given here.

Tests used:
Caco-2 [1] = experiment: […] of cell differentiation in human Caco2 cells assessed as increase in ALP activity at 10 uM after 48 hrs; format: functional; set-up: scale not given: the % may be the effect or the level left
Summary of the method: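 Caco-2 cells cultured 48 h with 0, 1, 5 or 10 μM compound. Attached and floating cells washed and lysed in 0.25% sodium deoxycholate. ALP activity measured with a diagnostic ALP reagent and protein by Bradford microassay. Activity expressed as units per mg protein, as a differentiation marker.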

MDA-MB-435 = experiment: Antitumor activity against human MDA-MB-435 cells after 24 to 48 hrs by MTT assay; format: functional, cell-based
Summary of the method: (§1)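 MTT read-out. Cells grown at 37 °C in DMEM with 10 mM glucose, 10% fetal calf serum, penicillin/streptomycin and 2 mmol/L glutamine. Seeded at 10^5 cells per well and left 24 h to attach, then compound added over a range of concentrations and cells grown 24 or 48 h. MTT at 1 mg/mL for 2 h at 37 °C in the dark, formazan dissolved in DMSO, OD read at 550 nm.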

COLO 205 = experiment: Antitumor activity against human COLO205 cells after 24 to 48 hrs by MTT assay; format: functional, cell-based
Summary of the method: as §1, with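 “nm. Values are % of vehicle control (0.5% DMSO); IC50 by linear and polynomial regression; triplicate.” for “nm.”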

SNB-19 = experiment: Antitumor activity against human SNB19 cells after 24 to 48 hrs by MTT assay; format: functional, cell-based
Summary of the method: as §1, with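 “nm. Values are % of vehicle control (0.5% DMSO); IC50 by linear and polynomial regression; triplicate.” for “nm.”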

U-937 = experiment: Antitumor activity against human U937 cells after 24 to 48 hrs by MTT assay; format: functional, cell-based
Summary of the method: as §1, with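 “nm. Values are % of vehicle control (0.5% DMSO); IC50 by linear and polynomial regression; triplicate.” for “nm.”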

[2] = Antitumor activity against human IGROV cells after 24 to 48 hrs by MTT assay; format: functional, cell-based; summary of the method: as §1
SF-295 = experiment: Antitumor activity against human SF295 cells after 24 to 48 hrs by MTT assay; format: functional, cell-based
Summary of the method: as §1, with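 “nm. Values are % of vehicle control (0.5% DMSO); IC50 by linear and polynomial regression; triplicate.” for “nm.”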

Nucleic Acid [3] = experiment: Binding affinity to DNA assessed as binding mode index by measuring aliphatic signals by DF-STD spectrophotometric analysis; format: nucleic-acid assay
Summary of the method: (§2)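 DF-STD NMR on poly(dG-dC)·poly(dG-dC) in H2O/D2O 9:1 with 100 mM phosphate-buffered saline, pH 7.1. Ligand 1.0 mM; DNA 50 μM as phosphate (20:1 ligand excess). Saturation is centred on the aromatic or low-field aliphatic region for 2 s, with a reference off-resonance at δ −16 ppm and 512 scans. The binding mode index is the relative response of ligand protons to base versus sugar/backbone saturation.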

SW-620 = experiment: Antitumor activity against human SW620 cells after 24 to 48 hrs by MTT assay; format: functional, cell-based
Summary of the method: as §1, with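 “nm. Values are % of vehicle control (0.5% DMSO); IC50 by linear and polynomial regression; triplicate.” for “nm.”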

Nucleic Acid [4] = experiment: Binding affinity to DNA assessed as binding mode index by measuring aromatic signals by DF-STD spectrophotometric analysis; format: nucleic-acid assay; summary of the method: as §2
MCF7 [5] = experiment: Drug uptake in human MCF7 cells assessed as nuclear localization at 50 nM after 30 mins by confocal microscopic analysis; format: ADME, cell-based; details: mcf7, 0.5 h, 0.05 µM
Summary of the method: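 Imaging in MCF-7 cells by confocal microscopy with 50 nM labeled compound. Cells fixed in paraformaldehyde for 30 min at 4 °C, permeabilized with Triton X-100 for 30 min at 4 °C, and nuclei stained with Hoechst 33342. Images taken with a 63× oil objective.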

Caco-2 [6] = experiment: Increase in Hsp27 protein expression in human Caco2 cells at 5 uM after 48 hrs by Western blot analysis; format: functional, cell-based
Summary of the method: (§3)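 Caco-2 cells treated for 48 h (1 or 5 μM for Hsp27; 1 μM for cyclin A). Lysed in ice-cold 50 mM Tris, 150 mM NaCl, 10 mM EDTA, 1% Triton with protease inhibitors. Equal protein run on 8–12% SDS-PAGE and transferred to nitrocellulose. Primary antibody overnight in TBS/Tween/1% milk, then HRP secondary; bands detected by ECL.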

MCF7 [7] = experiment: Cytotoxicity against human MCF7 cells; format: functional, cell-based
Summary of the method: as §1, with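 “nm. Values are % of vehicle control (0.5% DMSO); IC50 by linear and polynomial regression; triplicate.” for “nm.”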

Caco-2 [8] = experiment: Antitumor activity against human differentiated Caco2 cells after 24 to 48 hrs by MTT assay; format: cell-based
Summary of the method: as §1, with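 “nm. Values are % of vehicle control (0.5% DMSO); IC50 by linear and polynomial regression; triplicate.” for “nm.”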

Caco-2 [9] = experiment: Increase in Hsp27 protein expression in human Caco2 cells at 1 uM after 48 hrs by Western blot analysis; format: functional, cell-based; summary of the method: as §3
[10] = Antitumor activity against human MDA231 cells after 24 to 48 hrs by MTT assay; format: functional, cell-based; details: MDA-MB-231
Summary of the method: as §1, with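 “nm. Values are % of vehicle control (0.5% DMSO); IC50 by linear and polynomial regression; triplicate.” for “nm.”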

SK-MEL-28 = experiment: Antitumor activity against human SK-MEL-28 cells after 24 to 48 hrs by MTT assay; format: functional, cell-based
Summary of the method: as §1, with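 “nm. Values are % of vehicle control (0.5% DMSO); IC50 by linear and polynomial regression; triplicate.” for “nm.”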

Caco-2 [11] = experiment: Cell cycle arrest in human Caco2 cells assessed as accumulation at G1 phase at 1 uM after 48 hrs by propidium iodide staining based flow cytometric analysis (reference value: 42%); format: functional
Nucleic Acid [12] = experiment: Binding affinity to poly(dG-dC).poly(dG-dC) DNA assessed as compound/DNA complex formation at 1 mM by STD NMR spectrophotometric analysis; format: nucleic-acid assay
Summary of the method: (§4)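 Ligand at 1.0 mM with poly(dG-dC)·poly(dG-dC) at 50 μM (as phosphate groups), a 20:1 ligand excess, in H2O/D2O 9:1 with 100 mM phosphate-buffered saline, pH 7.1. Water suppressed by DPFGSE. STD effects taken relative to a reference spectrum with off-resonance saturation at δ −16 ppm, 2 s saturation, typically 512 scans. WaterLOGSY spectra recorded with and without DNA.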

HT-29 = experiment: Antitumor activity against human HT-29 cells after 24 to 48 hrs by MTT assay; format: functional, cell-based
Summary of the method: as §1, with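 “nm. Values are % of vehicle control (0.5% DMSO); IC50 by linear and polynomial regression; triplicate.” for “nm.”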

Nucleic Acid [13] = experiment: Binding affinity to poly(dG-dC).poly(dG-dC) DNA assessed as compound/DNA complex formation at 1 mM by WaterLOGSY NMR spectrophotometric analysis; format: nucleic-acid assay; summary of the method: as §4
Homo sapiens = species: Homo sapiens; experiment: Inhibition of human topoisomerase 2-mediated relaxation of supercoiled pBR322 DNA relaxation after 6 mins by agarose gel electrophoresis
Caco-2 [14] = experiment: Antitumor activity against human undifferentiated Caco2 cells after 24 to 48 hrs by MTT assay; format: functional, cell-based
Summary of the method: as §1, with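 “nm. Values are % of vehicle control (0.5% DMSO); IC50 by linear and polynomial regression; triplicate.” for “nm.”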

Caco-2 [15] = experiment: Cell cycle arrest in human Caco2 cells assessed as accumulation at S phase at 1 uM after 48 hrs by propidium iodide staining based flow cytometric analysis (reference value: 36%); format: functional
Caco-2 [16] = experiment: Cell cycle arrest in human Caco2 cells assessed as accumulation at G2/M phase at 1 uM after 48 hrs by propidium iodide staining based flow cytometric analysis (reference value: 21%); format: functional
Caco-2 [17] = experiment: Induction of cyclin A expression in human Caco2 cells at 1 uM after 48 hrs by Western blot analysis; format: functional; summary of the method: as §3
[18] = Cardiotoxicity in rat H9c2 cells assessed as cell viability at 1 uM up to 120 hrs by MTT assay; format: toxicity, cell-based; details: read-out: Activity
Summary of the method: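 Rat H9C2 cardiomyoblasts, passages 4–10, grown at 37 °C in DMEM with FBS, glutamine and penicillin/streptomycin. Plated at 2000 cells/well in quadruplicate and given compound at 1 μM for the indicated times. MTT reagent added for 2 h in the incubator, then absorbance read at 570 nm. Data are mean ± SD.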

Caco-2 [19] = experiment: Selectivity index, ratio IC50 for undifferentiated human Caco2 cells to IC50 for differentiated human Caco2 cells; format: functional
Summary of the method: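 Ratio of MTT IC50 in undifferentiated to differentiated Caco-2 cells. MTT conditions: 24 or 48 h exposure, formazan dissolved in DMSO, read at 550 nm, IC50 by regression, triplicate.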

For `CCN(CC)CCC(=O)Nc1csc2c1C(=O)c1ccccc1C2=O.Cl`, the Activity (Caco-2 [1]) was greater than 180%, the IC50 (MDA-MB-435) was 0.5 µM and the IC50 (COLO 205) was 0.9 µM. For the same compound, the IC50 (SNB-19) was 0.7 µM, the IC50 (U-937) was 1.1 µM and the IC50 [2] was 2.5 µM. For the same compound, the IC50 (SF-295) was 0.6 µM, the Activity (Nucleic Acid [3]) was 0.86 and the IC50 (SW-620) was 1.5 µM. The Activity (Nucleic Acid [4]) was 1.35, the Drug uptake (MCF7 [5]) was “Active” and the Activity (Caco-2 [6]) was “inactive”. For the same compound, the IC50 (MCF7 [7]) was 0.5 µM, the IC50 (Caco-2 [8]) was 4.1 µM and the Activity (Caco-2 [9]) was “Active”. It also gave an IC50 [10] of 2.5 µM, an IC50 (SK-MEL-28) of 0.6 µM and an Activity (Caco-2 [11]) of 29%. The Activity (Nucleic Acid [12]) was “Active”, the IC50 (HT-29) was 0.8 µM and the Activity (Nucleic Acid [13]) was “Active”. For the same compound, the inhibition (Homo sapiens) was “Dose-dependent effect”, the IC50 (Caco-2 [14]) was 1 µM and the Activity (Caco-2 [15]) was 41%. The Activity (Caco-2 [16]) was 28%, the Activity (Caco-2 [17]) was “inactive” and the viability at 120 h, 1 µM [18] was 74%. The “Ratio IC50” value (Caco-2 [19]) was 0.25.

Work on `CN(C)CCNC(=O)Nc1csc2c1C(=O)c1ccccc1C2=O` yielded an IC50 (U-937) of 9.8 µM, an IC50 (SW-620) of 5.9 µM and an IC50 [10] of 8.7 µM.

Work on `NCCC(=O)Nc1csc2c1C(=O)c1ccccc1C2=O.O=C(O)C(F)(F)F` yielded an IC50 (MDA-MB-435) of 0.4 µM, an IC50 (COLO 205) of 0.4 µM and an IC50 (SNB-19) of 1.6 µM. It also gave an IC50 (U-937) of 1.7 µM, an IC50 [2] of 1.2 µM and an IC50 (SF-295) of 2.8 µM. It also gave an IC50 (SW-620) of 0.8 µM, an IC50 (Caco-2 [8]) of 6.1 µM and an IC50 [10] of 3.7 µM. The IC50 (SK-MEL-28) was 1.5 µM, the IC50 (HT-29) was 0.6 µM and the IC50 (Caco-2 [14]) was 2.6 µM. For the same compound, the “Ratio IC50” value (Caco-2 [19]) was 0.43.

Work on `O=C(CCO)Nc1csc2c1C(=O)c1ccccc1C2=O` yielded an IC50 (U-937) of 15 µM, an IC50 (SW-620) of 20.3 µM and an IC50 [10] of 9.2 µM.

For `O=C(CCS)Nc1csc2c1C(=O)c1ccccc1C2=O`, the IC50 (U-937) was 23.9 µM, the IC50 (SW-620) was 20.7 µM and the IC50 [10] was 15.2 µM.

For `CN(C)CCNCC(=O)Nc1csc2c1C(=O)c1ccccc1C2=O`, the IC50 (U-937) was 4 µM, the IC50 (SW-620) was 2.1 µM and the IC50 [10] was 4.9 µM.

Compound `NCCCC[C@H](N)C(=O)Nc1csc2c1C(=O)c1ccccc1C2=O` has an IC50 (U-937) of 20 µM, an IC50 (SW-620) greater than 40 µM and an IC50 [10] greater than 40 µM.

In the case of `CCN(CC)CC(=O)Nc1csc2c1C(=O)c1ccccc1C2=O`, the IC50 (U-937) is reported as 5.1 µM, the IC50 (SW-620) is reported as 4 µM and the IC50 [10] is reported as 8.5 µM.

In the case of `Nc1csc2c1C(=O)c1ccccc1C2=O`, the IC50 (U-937) is reported as 10.1 µM, the IC50 (SW-620) is reported as 4 µM and the IC50 (MCF7 [7]) is reported as 3.2 µM. For the same compound, the IC50 [10] was 11.3 µM.

For `O=C(CCN1CCOCC1)Nc1csc2c1C(=O)c1ccccc1C2=O`, the IC50 (U-937) was 7.2 µM, the IC50 (SW-620) was 20.1 µM and the IC50 [10] was 10.1 µM.
